We go through four molecules from ChEMBL document CHEMBL1914422, “Activation of the c-Jun N-terminal kinase/activating transcription factor 3 (ATF3) pathway characterizes effective arylated diazeniumdiolate-based nitric oxide-releasing anticancer prodrugs” (J Med Chem, 2011).

The test system of one data set is NCI-H2122. Briefly: Antiproliferative activity against human NCI-H2122 cells after 72 hrs by MTT assay. The data set is classed as functional, cell-based. Conditions: NCI-H2122, 72 h. The method, boiled down:
(§1)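 Compounds (10 mM DMSO stocks, final DMSO ≤0.1%) added at increasing concentrations in PBS, incubated 72 h at 37 °C. MTT read-out, six repeats per concentration, at least two independent experiments.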
A general note: Formazan colour is commonly taken as a measure of viable cells.

Data set [1] can be described thus: Antiproliferative activity against human NCI-H1944 cells after 72 hrs by MTT assay. The data set is classed as functional, cell-based. The settings on record: NCI-H1944, 72 h. In short, it runs like this: as §1
Data set [2] can be described thus: Antiproliferative activity against human NCI-H1373 cells after 72 hrs by MTT assay. The settings on record: NCI-H1373, 72 h. The data set is classed as functional, cell-based. The method, boiled down:
as §1

A short description of data set [3]: Chemical stability of the compound in aqueous phosphate buffered saline assessed as half life at pH 7.4 in presence of 4 mM glutathione. The data set is classed as physicochemical. Conditions: gsh.
A further data set relates to NCI-H441. Briefly: Antiproliferative activity against human NCI-H441 cells after 72 hrs by MTT assay. The data set is classed as functional, cell-based. Conditions: NCI-H441, 72 h. The method, boiled down:
as §1

Data set [4] concerns NCI-H1703. Briefly: Antiproliferative activity against human NCI-H1703 cells after 72 hrs by MTT assay. The data set is classed as functional, cell-based. The settings on record: NCI-H1703, 72 h. The method, boiled down: as §1
A short description of data set [5]: Activation of JNK phosphorylation at Thr183 and Tyr185 in human NCI-H1703 cells at 1 uM within 30 mins by Western blot analysis. The data set is classed as cell-based. (In general: In western blotting, separated proteins are transferred to a membrane and probed.)
Data set [6] can be described thus: Activation of JNK phosphorylation in human NCI-H1703 cells assessed as increase in ATF3 protein level at 1 uM by Western blot analysis. The data set is classed as cell-based.
Data set [7] concerns NCI-H1703. Briefly: Antitumor activity against human NCI-H1703 cells xenografted in athymic NCr nu/nu Charles river mouse assessed as reduction of tumor growth at 8 umol/kg, iv administered 3 times a week for 3 weeks relative to vehicle treated control. The data set is classed as functional, organism-based. The method, boiled down:
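H1703 xenografts (5×10^6 cells s.c., flank) in 7-week-old female athymic NCr-nu/nu mice, treated from tumor size ≥2×2×2 mm. Dosing i.v. (tail vein) three times weekly for 3 weeks in 2.25% P-123/PBS. Mice killed 2 h after the last dose; tumors excised and weighed. 13–15 mice/group; Mann-Whitney test against vehicle.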

Data set [8] relates to NCI-H1703. Briefly: Induction of apoptosis in human NCI-H1703 cells assessed as PARP cleavage after 1 to 6 hrs by Western blot analysis. The data set is classed as functional, cell-based.
Data set [9] has as its system NCI-H1703. Briefly: Induction of apoptosis in human NCI-H1703 cells assessed as caspase 7 activation after 1 to 6 hrs by Western blot analysis. The data set is classed as functional, cell-based.
For data set [10], the system named is Mus musculus. Briefly: Toxicity in human NCI-H1703 cells xenografted athymic NCr nu/nu Charles river mouse assessed as change in body weight at 8 umol/kg, iv administered 3 times a week for 3 weeks (reference value: 22.2 +/- 0.4g). The data set is classed as organism-based. Conditions: in vivo, 504 h. The method, boiled down: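 Xenografted female athymic NCr-nu/nu mice (H1703, 5×10^6 cells s.c.) dosed i.v. three times weekly for 3 weeks in 2.25% P-123/PBS vehicle. Body weights recorded before each injection and compared with vehicle-treated controls at start and end.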
On the technique in general: Xenograft models place foreign cells or tissue in a host animal.

For data set [11], the system named is NCI-H1703. Briefly: Antitumor activity against human NCI-H1703 cells xenografted in NCr nu/nu Charles river mouse assessed as tissue death in tumor at 8 umol/kg, iv administered 3 times a week for 3 weeks by H and E staining method relative to control. The data set is classed as functional, organism-based. In short, it runs like this: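 Female athymic NCr-nu/nu mice, 7 weeks old, received 5×10^6 H1703 cells s.c. in the flank. Once tumors reached ≥2×2×2 mm, dosing was i.v. by tail vein three times weekly for 3 weeks in 2.25% P-123/PBS vehicle. Tumors excised 2 h after the last dose, H&E stained, and scored for areas of cell death against vehicle controls.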

Data set [12] deals with Mus musculus. Briefly: Induction of JNK phosphorylation in human NCI-H1703 cells xenografted NCr nu/nu Charles river mouse tumor at 8 umol/kg, iv administered 3 times a week for 3 weeks by immunohistochemical analysis. The data set is classed as functional, organism-based. The method, boiled down: (§2)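 H1703 xenografts in female athymic NCr-nu/nu mice, dosed i.v. three times weekly for 3 weeks in 2.25% P-123/PBS. Tumors taken 2 h after the last dose were immunostained for phospho-SAPK/JNK and ATF3. Intensity graded negative, very weak, weak, moderate or strong.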

The nature of data set [13]: Activation of JNK phosphorylation in human NCI-H1703 cells assessed as increase in ATF3 protein level at 1 uM within 2 hrs by Western blot analysis. The data set is classed as cell-based.
For data set [14], the system named is Mus musculus. Briefly: Induction of JNK phosphorylation in human NCI-H1703 cells xenografted NCr nu/nu Charles river mouse tumor assessed as increase in ATF3 protein level at 8 umol/kg, iv administered 3 times a week for 3 weeks by immunohistochemical analysis. The data set is classed as functional, organism-based. The method, boiled down:
as §2

Data set [15] deals with NCI-H1703. Briefly: Induction of apoptosis in human NCI-H1703 cells assessed as caspase 3 activation after 1 to 6 hrs by Western blot analysis. The data set is classed as functional, cell-based.

Activity calls are given as the source filed them. The calls are words filed in the database; no cut-off is given here.

As a reminder, the IC50 is the concentration that inhibits the measured activity by half. In the case of `CCOC(=O)N1CCN(/[N+]([O-])=N/Oc2cc(OC)c([N+](=O)[O-])cc2[N+](=O)[O-])CC1`, the IC50 in the data set with NCI-H2122 is 5780 nM; in [1] it was over 10000 nM; in data set [2], 2100 nM; in the data set with NCI-H441 it was 2500 nM; with NCI-H1703 [4] it was 1570 nM. The t1/2 in [3] is on record as 38.6 min. In data set [5], the result was inactive.
Turning to `CCOC(=O)N1CCN(/[N+]([O-])=N/Oc2cc(C)c([N+](=O)[O-])cc2[N+](=O)[O-])CC1`, the IC50 was 7000 nM with NCI-H2122; over 10000 nM in data set [1]; 1860 nM in data set [2]; 1610 nM in the data set on NCI-H441; 970 nM with NCI-H1703 [4]. The outcome (in data set [6]; in the data set on NCI-H1703 [8]; in the data set on NCI-H1703 [9]; in the data set with NCI-H1703 [11]; in the data set with Mus musculus [12]; in data set [13]) was inactive. Besides, the result (with Mus musculus [14]; in the data set on NCI-H1703 [15]; in data set [5]) was inactive. Also, the “growth inhibition (GI)” value with NCI-H1703 [7] was “inactive”. Also, the Activity in the data set with Mus musculus [10] worked out at 24.5 g. In addition, the t1/2 in data set [3] came to 71.5 min.
Turning to `CCOC(=O)N1CCCN(/[N+]([O-])=N/Oc2cc(OC)c([N+](=O)[O-])cc2[N+](=O)[O-])CC1`, the IC50 in the data set with NCI-H2122 is 10000 nM; in data set [1], over 10000 nM; in data set [2], 3080 nM; in the data set with NCI-H441, 3150 nM; with NCI-H1703 [4] it was 1820 nM. In data set [3], the t1/2 is 59.6 min. Moreover, the outcome in [5] was inactive.
For the molecule `CCOC(=O)N1CCCN(/[N+]([O-])=N/Oc2cc(C)c([N+](=O)[O-])cc2[N+](=O)[O-])CC1`, the concentration for half-maximal inhibition (IC50) with NCI-H2122 was 10000 nM; in [1] it was over 10000 nM; in data set [2], 3000 nM; in the data set with NCI-H441 it was 2020 nM; in the data set on NCI-H1703 [4], 1660 nM. Also, the t1/2 in data set [3] came to 25.7 min. Further, the outcome in data set [5] was inactive.
